Experimental data reported in PMC7808142 (ACS Omega, 2020).

Experiments:
[1] = Pharmacokinetics in rats after intravenous and oral administration; type: in vivo, Sprague-Dawley rats; settings: rat; for AUC(0-inf) / AUC(0-t) / C0 / MRT last / Vd / clearance / half-life / Cmax / bioavailability / Tmax: male, Sprague-Dawley, plasma; for half-life: t1/2, rat; for half-life / Tmax / AUCextr / t1/2: n = 3
Outline: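 Male SD rats (220–250 g), fasted 12 h, with jugular vein cannulae placed 2 days earlier under pentobarbital. Groups of 3 received 5 mg/kg iv (2 mg/mL with 30% HP-β-CD) or 100 mg/kg po (10 mg/mL suspension in 0.5% CMC-Na). Plasma (50 μL) was mixed with terfenadine internal standard and analysed by MRM LC-MS/MS (calibration 1.00–1000 ng/mL). Parameters are mean ± SD.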

[2] = Stability in rat plasma under different storage conditions; type: in vitro ADME; settings: n = 5
[3] = autosampler for 24 h (4 °C), spiked 2.00 ng/mL
[4] = autosampler for 24 h (4 °C), spiked 50.0 ng/mL
[5] = autosampler for 24 h (4 °C), spiked 800 ng/mL
[6] = long-term (30 days at -80 °C), spiked 2.00 ng/mL
[7] = long-term (30 days at -80 °C), spiked 50.0 ng/mL
[8] = long-term (30 days at -80 °C), spiked 800 ng/mL
[9] = three freeze/thaw cycles, spiked 2.00 ng/mL
[10] = three freeze/thaw cycles, spiked 50.0 ng/mL
[11] = three freeze/thaw cycles, spiked 800 ng/mL

SMILES | AUC(0-inf) ([1]; iv, 5 mg/kg) | AUC(0-t) ([1]; iv, 5 mg/kg) | C0 ([1]; iv, 5 mg/kg) | MRT last ([1]; iv, 5 mg/kg) | Vd ([1]; iv, 5 mg/kg) | clearance ([1]; iv, 5 mg/kg) | half-life ([1]; iv, 5 mg/kg, i.v. 5 mg/kg) | AUC(0-inf) ([1]; po, 100 mg/kg) | AUC(0-t) ([1]; po, 100 mg/kg) | Cmax ([1]; po, 100 mg/kg) | MRT last ([1]; po, 100 mg/kg) | bioavailability ([1]; po, 100 mg/kg) | Tmax ([1]; po, 100 mg/kg, p.o. 100 mg/kg) | half-life ([1]; po, 100 mg/kg, p.o. 100 mg/kg) | time after which the compound could not be detected in blood ([1]; i.v. 5 mg/kg) | AUCextr ([1]; i.v. 5 mg/kg) | t1/2 ([1]; i.v. 5 mg/kg, 5 mg/kg) | time until which the compound was detectable in plasma (above LLOQ) ([1]; p.o. 100 mg/kg) | AUCextr ([1]; p.o. 100 mg/kg) | stability, measured concentration [2, 3] | further results
C[C@@H]1CC[C@H]2[C@@H](C)C(=O)O[C@@H]3O[C@@]4(C)CC[C@@H]1[C@]32OO4 [artemisinin, Artemisinin] | 130 ± 39.1 ng·h/mL | 129 ± 38.9 ng·h/mL | 700 ± 166 ng/mL | 0.408 ± 0.066 h | 45.1 ± 12.3 L/kg | 674 ± 174 mL/min/kg | 0.77 ± 0.06 h | 318 ± 21.6 ng·h/mL | 309 ± 22.3 ng·h/mL | 65.1 ± 10.4 ng/mL | 3.46 ± 0.249 h | 12.2 ± 0.832% | 1.33 ± 0.58 h | 2.22 ± 0.25 h | 4 h | 0.967 ± 0.110% | 0.773 ± 0.0598 h | 12 h | 2.89 ± 0.999% | 1.91 ± 0.02 ng/mL | stability, accuracy (%, RE) [2, 3]: 95.7%; stability, accuracy (%, RE) [2, 4]: 91.0%; stability, measured concentration [2, 4]: 45.5 ± 0.66 ng/mL; stability, accuracy (%, RE) [2, 5]: 97.1%; stability, measured concentration [2, 5]: 777 ± 6.68 ng/mL; stability, accuracy (%, RE) [2, 6]: 97.3%; stability, measured concentration [2, 6]: 1.95 ± 0.02 ng/mL; stability, accuracy (%, RE) [2, 7]: 91.3%; stability, measured concentration [2, 7]: 45.7 ± 1.46 ng/mL; stability, accuracy (%, RE) [2, 8]: 95.2%; stability, measured concentration [2, 8]: 762 ± 9.29 ng/mL; stability, accuracy (%, RE) [2, 9]: 95.2%; stability, measured concentration [2, 9]: 1.90 ± 0.02 ng/mL; stability, accuracy (%, RE) [2, 10]: 95.2%; stability, measured concentration [2, 10]: 47.6 ± 0.52 ng/mL; stability, accuracy (%, RE) [2, 11]: 96.3%; stability, measured concentration [2, 11]: 770 ± 9.11 ng/mL
C[C@@H]1CC[C@H]2[C@@H](C)C(=O)O[C@@H]3O[C@@]4(C)CC[C@@H]1[C@]32O4 [deoxyartemisinin, Deoxyartemisinin] | 222 ± 47.1 ng·h/mL | 219 ± 46.1 ng·h/mL | 1070 ± 173 ng/mL | 0.671 ± 0.183 h | 48.3 ± 8 L/kg | 385 ± 74.5 mL/min/kg | 1.12 ± 0.16 h | 71 ± 14.1 ng·h/mL | 67.3 ± 14.2 ng·h/mL | 62.4 ± 31.3 ng/mL | 1.21 ± 0.388 h | 1.6 ± 0.317% | ~0.39 h | 1.12 ± 0.156 h | 8 h | 1.33 ± 0.214% | 1.45 ± 0.059 h | 6 h | 5.33 ± 1.92% | 2.18 ± 0.10 ng/mL | stability, accuracy (%, RE) [2, 4]: 99.0%; stability, measured concentration [2, 4]: 53.9 ± 1.66 ng/mL; stability, accuracy (%, RE) [2, 5]: 99.0%; stability, measured concentration [2, 5]: 782 ± 26.3 ng/mL; stability, accuracy (%, RE) [2, 6]: 101.5%; stability, measured concentration [2, 6]: 2.03 ± 0.07 ng/mL; stability, accuracy (%, RE) [2, 7]: 108.4%; stability, measured concentration [2, 7]: 54.2 ± 1.91 ng/mL; stability, accuracy (%, RE) [2, 8]: 96.0%; stability, measured concentration [2, 8]: 768 ± 50.2 ng/mL; stability, measured concentration [2, 9]: 1.98 ± 0.08 ng/mL; stability, accuracy (%, RE) [2, 10]: 109.1%; stability, measured concentration [2, 10]: 52.3 ± 0.99 ng/mL; stability, accuracy (%, RE) [2, 11]: 109.1%; stability, measured concentration [2, 11]: 774 ± 16.0 ng/mL
